In brackets after ≈: the same amount, converted by molar mass. Activity calls are given as the source filed them. No cut-off for these calls is given here.
What was measured:
[1] = biological target: T1, N-formyl peptide receptor 2 (Homo sapiens) (UniProt P25090); assay: Agonist activity at FPRL1 (unknown origin) expressed in CHO-K1 cells assessed as stimulation of beta-arrestin recruitment […] incubated for 150 mins by beta-galactosidase based PathHunter assay; assay type: functional, cell-based
T1 sequence (whole entry): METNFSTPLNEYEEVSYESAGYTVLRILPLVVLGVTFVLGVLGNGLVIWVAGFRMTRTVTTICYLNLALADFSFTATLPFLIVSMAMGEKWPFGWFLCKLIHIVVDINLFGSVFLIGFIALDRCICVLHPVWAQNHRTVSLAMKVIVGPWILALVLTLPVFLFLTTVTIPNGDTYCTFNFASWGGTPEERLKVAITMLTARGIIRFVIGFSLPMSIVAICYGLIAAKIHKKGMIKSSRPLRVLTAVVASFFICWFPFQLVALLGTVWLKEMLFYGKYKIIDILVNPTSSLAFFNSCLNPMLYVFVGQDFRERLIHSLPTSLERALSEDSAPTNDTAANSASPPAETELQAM
Outline: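 PathHunter CHO-K1 FPRL1 cells carry complementing β-galactosidase fragments. Plated at 5000/well, held 1 h RT, then overnight at 37 °C. Compounds were half-log serially diluted from 10 mM stocks in PBS. Stimulation 150 min at 37 °C; W-peptide (WKYMVm, 100 nM) was the high control. Detection reagent added for 60 min RT in the dark, with chemiluminescence read-out.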

[2] = biological target: T1, N-formyl peptide receptor 2 (Homo sapiens); assay: Agonist activity at FPRL1 (unknown origin) expressed in CHO-K1 cells assessed as increase in calcium mobilization […] incubated for 2.5 hrs by cellular based FLIPR assay; assay type: functional, cell-based
Outline: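 CHO-K1 cells overexpressing human FPR2 (PathHunter FPRL1 line), plated at 20,000/well in F-12 with 10% FBS and held 1 h RT, then overnight at 37 °C. Calcium 6 dye loaded 2 h at 37 °C, then 30 min RT in the dark. Compounds were half-log serially diluted from 10 mM stocks in HBSS with 20 mM HEPES. Cytosolic Ca2+ rise read on FLIPR Tetra.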

[3] = Kinetic solubility of compound in PBS at pH 7.4 by UV-VIS absorption spectrophotometry analysis; assay type: physicochemical; details: for solubility kinetic: PBS, read-out: Kinetic_solubility; for Kinetic_solubility: buffer
Outline: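 A 10 mM DMSO stock was diluted into PBS pH 7.4 at a target of 200 µM (final PBS:DMSO 98:2), in triplicate. Agitated 500 rpm for 90 min, then filtered. Filtrate diluted to PBS:DMSO 80:20 and its UV absorbance compared against a 200–6.75 µM standard series to give the concentration remaining in solution.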

[4] = biological target: T2, N-formyl peptide receptor 2 (Homo sapiens, UniProt P25090); assay: Agonist activity at FPRL1 (unknown origin) expressed in CHO-K1 cells assessed as stimulation of beta-arrestin recruitment incubated for 150 mins by beta-galactosidase based PathHunter assay; assay type: functional, cell-based
T2 sequence (P25090 whole entry): T1 sequence (whole entry)
Outline: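 PathHunter CHO-K1 FPRL1 cells expressing β-gal enzyme-fragment complementation, 5000 cells/well, held overnight at 37 °C. Stimulated with half-log serial dilutions of compounds (10 mM stocks in PBS) for 150 min at 37 °C. High control was WKYMVm at 100 nM. Detection reagent added for 60 min at RT in the dark, then chemiluminescence read.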

[5] = Distribution coefficient, logD of compound at pH 7.4 by shake flask method based LC-MS/MS analysis; assay type: physicochemical; details: octanol/water
Outline: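 Shake-flask method: compound diluted from 10 mM DMSO stock into equal volumes of octanol and PBS, final concentration 100 µM. Shaken 12 h, then centrifuged. Both layers analysed in triplicate by LC-MS/MS (MRM, C8 UPLC). LogD = log10 of the octanol/buffer peak-area ratio.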

[6] = biological target: T2, N-formyl peptide receptor 2; assay: Agonist activity at FPRL1 (unknown origin) expressed in CHO-K1 cells assessed as increase in calcium mobilization incubated for 2.5 hrs by cellular based FLIPR assay; assay type: functional, cell-based
Outline: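 CHO-K1 cells overexpressing hFPR2, plated at 20,000 cells/well in F-12 with 10% FBS and held overnight at 37 °C. Loaded with FLIPR Calcium 6 dye for 2 h at 37 °C, then 30 min at RT in the dark. Compounds were half-log serially diluted from 10 mM stocks in HBSS/20 mM HEPES. Cytosolic Ca2+ rise read on FLIPR Tetra. WKYMVm served as control.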

[7] = Microsomal stability in human liver microsomes assessed as half life at 1 uM preincubated for 5 mins followed by NADPH regenerating system addition measured after 30 mins by LC-MS/MS analysis; assay type: ADME, Microsome; details: t1/2, time 35 min
Outline: (§1)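 Human or mouse liver microsomes (0.2 mg/mL protein) with compound at 1 µM final, pre-incubated 5 min at 37 °C. Reaction started with NADPH generating solution and agitated at 37 °C, with samples quenched up to 30 min. Centrifuged; supernatant analysed in triplicate by LC-MS.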

[8] = Microsomal stability in mouse liver microsomes assessed as half life at 1 uM preincubated for 5 mins followed by NADPH regenerating system addition measured after 30 mins by LC-MS/MS analysis; assay type: ADME, Microsome; details: t1/2, time 35 min; outline: as §1
[9] = filed as agonist, time 0.067 hrs, in the assay text read “measured for 240 s” for “incubated for 2.5 hrs”

Row | Compound | Emax ([1]; filed as agonist) [%] | Emax [2, 9] [%] | solubility kinetic [3] [µM] | EC50 ([4]; read-out: EC50) [µM] | logD [5] | EC50 ([6]; read-out: EC50) [µM] | logD ([5]; read-out: logD) | half-life at 1 µM [7] [h] | EC50 ([6]; cho-k1) | Emax ([2]; time 2.5 hrs) | half-life at 1 µM [8] [h] | EC50 ([4]; cho-k1) | Emax [1] | Kinetic_solubility [3] [µM]
1 | O=C(Nc1ccc(Br)cc1)NC1CCN(C2CCN(Cc3ccccc3)C2)C1=O (stereo in doubt; 17) [listing 1 of 2 here] | 100 | 128 | – | – | – | – | – | – | – | – | – | – | – | –
2 | CC(C)(C)OC(=O)N1CCC[C@H](N2CCC(NC(=O)Nc3ccc(Br)cc3)C2=O)C1 (stereo in doubt; 19) [listing 1 of 2 here] | – | – | 71 (≈ 34.2 µg/mL) | 1.38 | > 4 | 0.13 | – | – | – | – | – | – | – | –
3 | O=C(Nc1ccc(Br)cc1)NC1CCN(c2cnn(-c3ccncc3)c2)C1=O (centres undefined) | 103 | – | 3 (≈ 1.32 µg/mL) | 3.76 | – | – | 4.3 | 11 | Not Active | inactive | – | – | – | –
4 | O=C(Nc1ccc(Br)cc1)NC1CCN(C2CCN(Cc3ccccc3)C2)C1=O (stereo in doubt; 18) [listing 1 of 2 here] | 99 | 84 | – | – | – | – | – | – | – | – | – | – | – | –
5 | O=C(Nc1ccc(Br)cc1)NC1CCN(C2CCN(Cc3ccccc3)CC2)C1=O (centres undefined) | 96 | 76 | 152 (≈ 71.7 µg/mL) | 2.87 | – | 0.35 | 3.5 | 1.87 | – | – | 1.17 | – | – | –
6 | O=C(Nc1ccc(Br)cc1)NC1CCN(CC2CCNCC2)C1=O (centres undefined) | 102 | 84 | 227 (≈ 89.7 µg/mL) | 3.29 | – | 0.27 | 0.8 | 6.35 | – | – | 2.33 | – | – | –
7 | CC(C)(C)OC(=O)N1CCC(N2CCC(NC(=O)Nc3ccc(Br)cc3)C2=O)CC1 (centres undefined) | 93 | 42 | 61 (≈ 29.4 µg/mL) | 6.3 | – | 0.73 | 4.6 | 4.17 | – | – | 0.522 | – | – | –
8 | CC(C)(C)OC(=O)N1CCC[C@H](N2CCC(NC(=O)Nc3ccc(Br)cc3)C2=O)C1 (stereo in doubt; 19) [listing 2 of 2 here] | 89 | 71 | – | – | – | – | – | – | – | – | – | – | – | –
9 | CC(C)(C)OC(=O)N1CC(N2CCC(NC(=O)Nc3ccc(Br)cc3)C2=O)C1 (centres undefined) | 103 | 67 | 222 (≈ 101 µg/mL) | 2.35 | – | 0.41 | > 4 | 1.88 | – | – | 1.87 | – | – | –
10 | CC(C)(C)OC(=O)N1CCC[C@H](N2CCC(NC(=O)Nc3ccc(Br)cc3)C2=O)C1 (stereo in doubt; 20) [listing 1 of 2 here] | 86 | 73 | – | – | – | – | – | – | – | – | – | – | – | –
11 | O=C(Nc1ccc(Br)cc1)NC1CCN(C2CCN(Cc3ccccc3)C2)C1=O (stereo in doubt; 18) [listing 2 of 2 here] | – | – | 207 (≈ 94.7 µg/mL) | 0.7 | – | 0.37 | 3 | 0.933 | – | – | 0.6 | – | – | –
12 | O=C(Nc1ccc(Br)cc1)NC1CCN(CC2CCN(Cc3ccccc3)CC2)C1=O (centres undefined) | 93 | 99 | 192 (≈ 93.2 µg/mL) | 2.25 | – | 0.25 | 2.5 | 3.78 | – | – | 2.02 | – | – | –
13 | COc1ccc(CNC(=O)NC2CCN(c3ccccc3)C2=O)cc1 (centres undefined) | – | – | – | – | – | – | 1.99 | 5.48 | Not Active | inactive | 5.95 | Not Active | inactive | –
14 | CC(NC(=O)NC1CCN(c2ccccc2)C1=O)c1ccncc1 (centres undefined) | – | – | – | – | – | – | 2 | 6.83 | Not Active | inactive | – | Not Active | inactive | –
15 | Cn1cc(N2CCC(NC(=O)NCc3cc(F)cc(F)c3)C2=O)cn1 (centres undefined) | – | – | – | – | – | – | 2.1 | 9.73 | Not Active | inactive | – | Not Active | inactive | –
16 | O=C(Nc1ccc(Br)cc1)NC1CCN(c2cnn(-c3ccccc3)c2)C1=O (centres undefined) | – | – | – | – | – | – | > 4 | 3.48 | Not Active | inactive | 1.78 | Not Active | inactive | –
17 | CC(C)(C)OC(=O)N1CCC(CN2CCC(NC(=O)Nc3ccc(Br)cc3)C2=O)CC1 (centres undefined) | 92 | 86 | 53 (≈ 26.3 µg/mL) | 2.16 | – | 0.4 | > 4 | 0.317 | – | – | 0.317 | – | – | –
18 | CC(NC(=O)NC1CC(C)N(c2ccccc2)C1=O)c1ccncc1 (centres undefined) | – | – | – | – | – | – | 2.8 | 8.42 | Not Active | inactive | 2.52 | Not Active | inactive | –
19 | O=C(Nc1ccc(Br)cc1)NC1CCN(Cc2ccccc2)C1=O (centres undefined) | – | – | 75 (≈ 29.1 µg/mL) | – | – | – | 4.4 | 2.8 | Not Active | inactive | 2.12 | Not Active | inactive | –
20 | Cc1nn(-c2ccccc2)c(C)c1N1CCC(NC(=O)Nc2ccc(Br)cc2)C1=O (centres undefined) | 95 | 150 | 57 (≈ 26.7 µg/mL) | 0.4 | – | 0.28 | 4.6 | 3.15 | – | – | 0.633 | – | – | –
21 | O=C(Nc1ccc(Br)cc1)NC1CCN(c2ccc(F)cc2)C1=O (centres undefined) | – | – | – | 0.51 | – | 1.97 | > 4 | > 6.67 | – | – | 0.55 | – | – | –
22 | CC1CC(NC(=O)NCc2nccn2C)C(=O)N1c1ccccc1 (centres undefined) | – | – | – | – | – | – | 1 | – | Not Active | inactive | – | Not Active | inactive | –
23 | O=C(Nc1ccc(Br)cc1)NC1CCN(C2CCN(c3ncccn3)CC2)C1=O (centres undefined) | 96 | – | – | 0.385 | – | 0.008 | 3.9 | 0.95 | – | – | 0.733 | – | – | –
24 | CCc1ccc(C(C)NC(=O)NC2CCN(c3cnn(C)c3)C2=O)cc1 (centres undefined) | – | – | – | – | – | – | – | – | Not Active | inactive | – | Not Active | inactive | –
25 | N#Cc1ccc(NC(=O)NC2CCN(c3ccccc3F)C2=O)cc1 (centres undefined) | – | 123 | – | – | – | 15 | 2.7 | 1.42 | – | – | 2.87 | Not Active | inactive | –
26 | O=C(Nc1ccc(Br)cc1)NC1CCN(C2CCNCC2)C1=O (centres undefined) | 100 | 68 | 234 (≈ 89.2 µg/mL) | 1.03 | – | 0.23 | 0.3 | – | – | – | – | – | – | –
27 | O=C(Nc1ccc(Br)cc1)NC1CCN(C2CCN(Cc3ccccc3)C2)C1=O (stereo in doubt; 17) [listing 2 of 2 here] | – | – | – | 1.37 | 3.3 | 2.7 | – | – | – | – | – | – | – | 210
28 | CC(C)(C)OC(=O)N1CCC[C@H](N2CCC(NC(=O)Nc3ccc(Br)cc3)C2=O)C1 (stereo in doubt; 20) [listing 2 of 2 here] | – | – | – | 0.55 | – | 0.06 | 4.1 | – | – | – | 0.5 | – | – | 54

— ChEMBL document CHEMBL5038608, “Design, synthesis, and biological evaluation of novel pyrrolidinone small-molecule Formyl peptide receptor 2 agonists” (Eur J Med Chem, 2021)
